# Results: ChEMBL document CHEMBL3414528, “Novel naftopidil-related derivatives and their biological effects as alpha1-adrenoceptors antagonists and antiproliferative agents” (Eur J Med Chem, 2015)
# How the values were obtained:
# [1] = Cell cycle arrest in human PC3 cells assessed as accumulation at G0/G1 phase at 5 uM after 24 hrs by propidium iodide staining-based flow cytometry (reference value: 39.20%); type: functional; conditions: PC-3
# In short: (§1)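 PC-3 cells given compound at 5, 10, 15, 20 or 30 μM, or 0.1% DMSO vehicle, for 24 h; stained with propidium iodide and analysed by flow cytometry for G0/G1, S and G2/M fractions.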
# [2] = Cell cycle arrest in human PC3 cells assessed as accumulation at S phase at 5 uM after 24 hrs by propidium iodide staining-based flow cytometry (reference value: 27.26%); type: functional; conditions: PC-3; in short: as §1
# [3] = Cell cycle arrest in human PC3 cells assessed as accumulation at S phase at 10 uM after 24 hrs by propidium iodide staining-based flow cytometry (reference value: 27.26%); type: functional; conditions: PC-3; in short: as §1
# [4] = Cell cycle arrest in human PC3 cells assessed as accumulation at G2/M phase at 10 uM after 24 hrs by propidium iodide staining-based flow cytometry (reference value: 33.04%); type: functional; conditions: PC-3; in short: as §1
# [5] = Cell cycle arrest in human PC3 cells assessed as accumulation at G0/G1 phase at 15 uM after 24 hrs by propidium iodide staining-based flow cytometry (reference value: 39.20%); type: functional; conditions: PC-3; in short: as §1
# [6] = Cell cycle arrest in human PC3 cells assessed as accumulation at G2/M phase at 15 uM after 24 hrs by propidium iodide staining-based flow cytometry (reference value: 33.04%); type: functional; conditions: PC-3; in short: as §1
# [7] = Cell cycle arrest in human PC3 cells assessed as accumulation at G0/G1 phase at 20 uM after 24 hrs by propidium iodide staining-based flow cytometry (reference value: 39.20%); type: functional; conditions: PC-3; in short: as §1
# [8] = Cell cycle arrest in human PC3 cells assessed as accumulation at S phase at 20 uM after 24 hrs by propidium iodide staining-based flow cytometry (reference value: 27.26%); type: functional; conditions: PC-3; in short: as §1
# [9] = Cell cycle arrest in human PC3 cells assessed as accumulation at G2/M phase at 20 uM after 24 hrs by propidium iodide staining-based flow cytometry (reference value: 33.04%); type: functional; conditions: PC-3; in short: as §1
# PC-3 [10] = test: Induction of apoptosis in human PC3 cells assessed as early apoptotic cells at 5 uM after 24 hrs by annexin V/propidium iodide staining-based flow cytometry (reference value: 5.7%); type: functional
# In short: (§2)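 Phosphatidylserine exposure in PC-3 cells after 24 h at 0, 5, 10, 20 or 30 μM, by Alexa Fluor 488 annexin V/PI double staining and flow cytometry; early apoptotic = AV+/PI−, late apoptotic or dead = AV+/PI+.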
# PC-3 [11] = test: Induction of apoptosis in human PC3 cells assessed as late apoptotic cells at 5 uM after 24 hrs by annexin V/propidium iodide staining-based flow cytometry (reference value: 2.1%); type: functional; in short: as §2
# PC-3 [12] = test: Induction of apoptosis in human PC3 cells assessed as early apoptotic cells at 10 uM after 24 hrs by annexin V/propidium iodide staining-based flow cytometry (reference value: 5.7%); type: functional; in short: as §2
# PC-3 [13] = test: Induction of apoptosis in human PC3 cells assessed as late apoptotic cells at 10 uM after 24 hrs by annexin V/propidium iodide staining-based flow cytometry (reference value: 2.1%); type: functional; in short: as §2
# PC-3 [14] = test: Induction of apoptosis in human PC3 cells assessed as early apoptotic cells at 20 uM after 24 hrs by annexin V/propidium iodide staining-based flow cytometry (reference value: 5.7%); type: functional; in short: as §2
# PC-3 [15] = test: Induction of apoptosis in human PC3 cells assessed as late apoptotic cells at 20 uM after 24 hrs by annexin V/propidium iodide staining-based flow cytometry (reference value: 2.1%); type: functional; in short: as §2
# PC-3 [16] = test: Induction of apoptosis in human PC3 cells assessed as early apoptotic cells at 30 uM after 24 hrs by annexin V/propidium iodide staining-based flow cytometry (reference value: 5.7%); type: functional; in short: as §2
# PC-3 [17] = test: Induction of apoptosis in human PC3 cells assessed as late apoptotic cells at 30 uM after 24 hrs by annexin V/propidium iodide staining-based flow cytometry (reference value: 2.1%); type: functional; in short: as §2
# PC-3 [18] = test: Induction of apoptosis in human PC3 cells assessed as total apoptotic cells at 5 uM after 24 hrs by annexin V/propidium iodide staining-based flow cytometry; type: functional; in short: as §2
# PC-3 [19] = test: Induction of apoptosis in human PC3 cells assessed as total apoptotic cells at 10 uM after 24 hrs by annexin V/propidium iodide staining-based flow cytometry; type: functional; in short: as §2
# PC-3 [20] = test: Induction of apoptosis in human PC3 cells assessed as total apoptotic cells at 20 uM after 24 hrs by annexin V/propidium iodide staining-based flow cytometry; type: functional; in short: as §2
# [21] = Induction of apoptosis in human PC3 cells assessed as upregulation of Bax expression after 24 hrs by Western blotting analysis; type: functional, cell-based; conditions: PC-3
# In short: (§3)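 PC-3 cells exposed for 24 h to 0, 1, 5, 10, 20 or 30 μM; Bax, Bcl-2 and activated caspase-3 measured by Western blot, reported as Bax/Bcl-2 value.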
# [22] = Induction of apoptosis in human PC3 cells assessed as upregulation of Bcl2 expression after 24 hrs by Western blotting analysis; type: functional, cell-based; conditions: PC-3, in the assay text read “upregulation of Bax/Bcl2 ratio” for “upregulation of Bcl2 expression”; in short: as §3
# [23] = target: T1, Alpha-1B adrenergic receptor (Rattus norvegicus, UniProt P15823); test: Antagonist activity at Sprague-Dawley rat spleen adrenergic alpha-1B receptor after 20 mins; conditions: read-out: pA2 (converted)
# T1 sequence (P15823 whole entry): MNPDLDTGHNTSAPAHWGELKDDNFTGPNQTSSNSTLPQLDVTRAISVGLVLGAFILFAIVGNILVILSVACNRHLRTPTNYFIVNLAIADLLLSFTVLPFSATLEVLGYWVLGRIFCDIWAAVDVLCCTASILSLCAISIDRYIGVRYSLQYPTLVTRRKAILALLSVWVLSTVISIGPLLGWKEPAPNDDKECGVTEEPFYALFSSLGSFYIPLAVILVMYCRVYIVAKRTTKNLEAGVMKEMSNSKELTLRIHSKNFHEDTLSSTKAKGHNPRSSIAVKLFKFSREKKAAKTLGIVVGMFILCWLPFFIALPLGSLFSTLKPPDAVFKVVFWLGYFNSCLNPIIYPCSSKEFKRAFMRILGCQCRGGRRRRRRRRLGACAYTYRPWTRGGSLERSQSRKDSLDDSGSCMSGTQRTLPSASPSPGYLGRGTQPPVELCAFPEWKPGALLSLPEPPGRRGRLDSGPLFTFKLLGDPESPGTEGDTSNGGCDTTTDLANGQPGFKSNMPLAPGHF
# In short: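 Isolated rat tissues (prostatic vas deferens, spleen, thoracic aorta) contracted with cumulative norepinephrine; concentration-response curves recorded in presence of increasing antagonist concentrations, antagonism read as rightward curve shift. Mean ± SEM of five to eight separate experiments.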
# [24] = Cytotoxicity against human PC3 cells after 48 hrs by WST-8 assay; type: functional, cell-based; conditions: PC-3, 48 h
# LNCaP = test: Cytotoxicity against human LNCAP cells after 48 hrs by WST-8 assay; type: functional, cell-based
# Rattus norvegicus = organism: Rattus norvegicus; test: Selectivity ratio for Sprague-Dawley rat thoracic aorta adrenergic alpha-1D receptor to Sprague-Dawley rat prostatic vas deferens adrenergic alpha-1A receptor
structure (smiles),measurement,setting,value
COc1ccccc1N1CCN(CCCNC(=O)c2cc3ccccc3n2Cc2ccccc2)CC1,Activity,[1],42.8%
same,Activity,[2],23.7%
same,Activity,[3],15.2%
same,Activity,[4],26.5%
same,Activity,[5],70.6%
same,Activity,[6],14.9%
same,Activity,[7],61.6%
same,Activity,[8],22.2%
same,Activity,[9],16.2%
same,Activity,PC-3 [10],20.2%
same,Activity,PC-3 [11],3.5%
same,Activity,PC-3 [12],41.9%
same,Activity,PC-3 [13],9.2%
same,Activity,PC-3 [14],44.9%
same,Activity,PC-3 [15],17.8%
same,Activity,PC-3 [16],50.4%
same,Activity,PC-3 [17],32.6%
same,Activity,PC-3 [18],23.7%
same,Activity,PC-3 [19],51.1%
same,Activity,PC-3 [20],62.7%
same,Activity,[21],Dose-dependent effect
same,Activity,[22],Dose-dependent effect
same,Kb,[23],0.141 µM
same,IC50,[24],15.7 µM
same,IC50,LNCaP,25.5 µM
same,Ratio,Rattus norvegicus,2.6
